From ChEMBL document CHEMBL5344432, “Identification of a Dual Autophagy and REV-ERB Inhibitor with in Vivo Anticancer Efficacy” (J Med Chem, 2024)
Converted amounts (≈) assume the structure as drawn. The source made the active and inactive calls. No cut-off for these calls is given here.

Columns and labels:
[1] = Metabolic stability in mouse liver microsomes assessed as half life preincubated for 15 mins followed by UDPGA addition and measured after 2 hrs by LC-MS/MS analysis; format: ADME, Microsome; details: time 135 min
Summary of the method: (§1)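 Mouse and human liver microsomes incubated with UDPGA cofactor. Half-life and percent parent remaining at 120 min reported. Mean of at least two independent experiments, each in two technical replicates.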

[2] = Metabolic stability in rat liver microsomes assessed as parent compound remaining preincubated for 15 mins followed by NADPH addition and measured after 1 to 2 hrs by LC-MS/MS analysis; format: ADME, Microsome; details: time 75-135 min
Summary of the method: (§2)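 Microsomal stability assessed in mouse, human, rat or dog liver microsomes with NADPH cofactor. Half-life and percent parent remaining at 60 and 120 min reported. Mean of at least two independent experiments, each in two technical replicates.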

[3] = Aqueous kinetic solubility of the compound in PBS at pH 7.4 at 250 uM incubated for 24 hrs by UPLC/MS analysis; format: physicochemical; details: read-out: Kinetic_solubility
Summary of the method: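 Kinetic solubility measured in phosphate-buffered saline, pH 7.4. Mean of at least two independent experiments, each run in two technical replicates.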

[4] = Metabolic stability in human liver microsomes assessed as parent compound remaining preincubated for 15 mins followed by NADPH addition and measured after 1 hr by LC-MS/MS analysis; format: ADME, Microsome; details: time 75 min, read-out: Stability; summary of the method: as §2
[5] = Metabolic stability in mouse liver microsomes assessed as parent compound remaining preincubated for 15 mins followed by NADPH addition and measured after 1 hr by LC-MS/MS analysis; format: ADME, Microsome; details: time 75 min, read-out: Stability; summary of the method: as §2
[6] = Metabolic stability in dog liver microsomes assessed as parent compound remaining preincubated for 15 mins followed by NADPH addition and measured after 1 to 2 hrs by LC-MS/MS analysis; format: ADME, Canis lupus familiaris, Microsome; details: time 75-135 min; summary of the method: as §2
[7] = Metabolic stability in mouse liver microsomes assessed as parent compound remaining preincubated for 15 mins followed by NADPH addition and measured after 2 hrs by LC-MS/MS analysis; format: ADME, Microsome; details: time 135 min, read-out: Stability; summary of the method: as §2
[8] = Metabolic stability in mouse liver microsomes assessed as half-life preincubated for 15 mins followed by UDPGA addition and measured after 2 hrs by LC-MS/MS analysis
[9] = Metabolic stability in rat liver microsomes assessed as half life preincubated for 15 mins followed by NADPH addition and measured after 1 to 2 hrs by LC-MS/MS analysis; format: ADME, Microsome; details: time 75-135 min; summary of the method: as §2
HMEC = test: (§3) Cytotoxicity against HMECs; format: toxicity, cell-based; details: human, hmec
Summary of the method: (§4)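 BT-474 breast cancer cells and nontumorigenic HMECs treated 48 h with concentrations up to 30 μM. CC50 derived from concentration–response viability plots. Values >30 μM assigned when viability fell by less than 50% of vehicle at 30 μM. Mean ± SEM, n ≥ 3.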

[10] = Metabolic stability in human liver microsomes assessed as parent compound remaining preincubated for 15 mins followed by NADPH addition and measured after 2 hrs by LC-MS/MS analysis; format: ADME, Microsome; details: time 135 min, read-out: Stability; summary of the method: as §2
BT-474 = test: Cytotoxicity against human BT-474 cells; format: functional; summary of the method: as §4
[11] = Metabolic stability in human liver microsomes assessed as half life preincubated for 15 mins followed by NADPH addition and measured after 1 to 2 hrs by LC-MS/MS analysis; format: ADME, Microsome; details: liver microsomes, time 75-135 min; summary of the method: as §2
[12] = Metabolic stability in dog liver microsomes assessed as half life preincubated for 15 mins followed by NADPH addition and measured after 1 to 2 hrs by LC-MS/MS analysis; format: ADME, Canis lupus familiaris, Microsome; details: time 75-135 min; summary of the method: as §2
[13] = Metabolic stability in mouse liver microsomes assessed as half life preincubated for 15 mins followed by NADPH addition and measured after 1 to 2 hrs by LC-MS/MS analysis; format: ADME, Microsome; details: liver microsomes, time 75-135 min; summary of the method: as §2
[14] = Metabolic stability in human liver microsomes assessed as parent compound remaining preincubated for 15 mins followed by UDPGA addition and measured after 2 hrs by LC-MS/MS analysis; format: ADME, Microsome; details: time 135 min, read-out: Stability; summary of the method: as §1
A375 (human) [15] = test: Inhibition of autophagy in human A375 cells expressing EGFP-LC3B assessed as increase in LC3-II protein level at 2.5 uM after 24 hrs by immunoblotting analysis
[16] = Cytotoxicity against human UPMM-2 cells; format: functional
Summary of the method: (§5)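 Human cancer lines (A375, MDA-MB-231, OMM-1, UPMM-2, CAPAN-2, HepG2, HT-29, HCT116) treated up to 30 μM. CC50 derived from concentration–response viability plots. Mean ± SEM, n ≥ 6. Two-tailed unpaired t test used between compounds.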

MDA-MB-231 = test: Cytotoxicity against human MDA-MB-231 cells; format: functional; summary of the method: as §5
[17] = Cytotoxicity against human OMM-1 cells; format: functional; summary of the method: as §5
HCT-116 = test: Cytotoxicity against human HCT-116 cells; format: functional; summary of the method: as §5
HepG2 = test: Cytotoxicity against human HepG2 cells; format: functional; summary of the method: as §5
A-375 = test: Cytotoxicity against human A-375 cells; format: functional; summary of the method: as §5
[18] = as §3; format: toxicity, cell-based, HMEC; details: human, HMEC cells; summary of the method: as §4
Capan-2 = test: Cytotoxicity against human Capan-2 cells; format: functional; summary of the method: as §5
[19] = Inhibition of REV-ERBbeta (unknown origin) transcription expressed in HEK293 cells incubated for 24 hrs by gaussia luciferase based assay; format: cell-based; details: Homo sapiens, HEK293, 24 h
Summary of the method: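 HEK-293 cells cotransfected with REV-ERBβ and a luciferase reporter driven by two repeats of a REV-ERB response element (RevRE) consensus, then treated across a concentration range. Luciferase activity is expressed as fold of DMSO vehicle, mean ± SEM, n = 6, and EC50 is taken from the concentration-response curve. A parallel reporter carrying a mutated RevRE served as a specificity control.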

A375 (human) [20] = test: Inhibition of autophagy in human A375 cells expressing EGFP-LC3B assessed as accumulation of autophagosome after 24 hrs by Hoechst 33342 staining based fluorescent microscopy analysis; details: dose 1.25-5 µM
HT-29 = test: Cytotoxicity against human HT-29 cells; format: functional; summary of the method: as §5

SMILES | half-life [1] [min] | solubility kinetic at 24 h, 250 µM [3] [µM] | remaining at 1 h [4] [%] | remaining at 1 h [5] [%] | remaining at 2 h [7] [%] | t1/2 at 2 h [8] [min] | remaining at 2 h [10] [%] | CC50 (BT-474) [µM] | half-life [11] [min] | remaining at 2 h [14] [%] | further results
Fc1ccc(C2(NCc3cc(CC4CCNCC4)ccc3F)CCCC2)cc1 | > 120 | 245 (≈ 94.2 µg/mL) | 75 | 82 | 74 | > 120 | 54 | 2.29 | > 120 | 95 | Stability [2]: 75%; Stability [6]: 83%; half-life ([9]; liver microsomes): > 60 min; CC50 (HMEC): 17.2 µM; half-life ([12]; liver microsomes): > 60 min; half-life [13]: > 120 min
CN1CCC(Cc2cccc(CNC3(c4ccc(F)cc4)CCCC3)c2)CC1 | > 120 | 235 (≈ 89.4 µg/mL) | 79 | 66 | 39 | > 120 | 50 | 5.93 | > 120 | > 95 | inhibition (A375 (human) [15]): Active; CC50 [16]: 1910 nM; CC50 (MDA-MB-231): 7.42 µM; CC50 [17]: 2280 nM; CC50 (HCT-116): 13.5 µM; t1/2 ([9]; microsomes): 44 min; CC50 (HepG2): 2800 nM; CC50 (A-375): 5.67 µM; CC50 [18]: > 30 µM; CC50 (Capan-2): > 30 µM; EC50 [19]: 3.78 µM; inhibition (A375 (human) [20]): Dose-Dependent Effect; CC50 (HT-29): 18.9 µM; t1/2 ([12]; microsomes): 56 min
